# Measurements taken from ChEMBL document CHEMBL1212770, “Molecular and biochemical characterization of the natural chromosome-encoded class A beta-lactamase from Pseudomonas luteola” (Antimicrob Agents Chemother, 2010).
# Calls of active or inactive are those of the source. No cut-off for these calls is given here.
# B1: Beta-lactamase (Pseudomonas luteola), Q670S6 (protein)
# chain: MNVILNRRTFLLASAVVSASYSLGTLAGANRDDASFQDRLAKLEQQLNGRLGVCAIDTANGAQLGYRANERFAMNSTFKVMLASAFLARSQDEPGLLEERLTYTRADLVTYSPVTEKHVSTGMTVAELCAAGIQYSDNTAANVLMKKLGGPEAVTAFARSIGDTHFRLDRWETELNSAIPGDPRDTSTPQAMAMSLQRLALGDMLAADKQHQLQAWLKGNTTGGKRIRAGVPAGWQVGDKTGTGDYGSANDVAILWPPRRAPVVLALYSALENQQAEARNDVLADAARIVAEWVTG
# Key:
# [1] = system: Escherichia coli; assay: Antimicrobial activity against Escherichia coli DH10B by Etest method; format: functional; conditions: K-12 DH10B
# [2] = system: Escherichia coli; assay: Antimicrobial activity against Escherichia coli DH10B transfected with pBK-L3 expressing blaLUT-1 by Etest method; format: functional; conditions: K-12 DH10B
# [3] = system: Pseudomonas luteola; assay: Antimicrobial activity against Pseudomonas luteola LAM expressing blaLUT-1 by Etest method; format: functional
# [4] = system: Pseudomonas luteola; assay: Antimicrobial activity against Pseudomonas luteola expressing blaLUT-2 to blaLUT-6 by Etest method; format: functional
# [5] = system: Escherichia coli; assay: microbe, parasite or virus in culture; conditions: K-12 DH10B
# [6] = system: Escherichia coli; assay: Antimicrobial activity against Escherichia coli DH10B by Etest method in presence of 4 ug/ml clavulanic acid; format: functional; conditions: K-12 DH10B
# [7] = system: Pseudomonas luteola; assay: Antimicrobial activity against Pseudomonas luteola LAM expressing blaLUT-1 by Etest method in presence of 4 ug/ml clavulanic acid; format: functional
# [8] = system: Pseudomonas luteola; assay: Antimicrobial activity against Pseudomonas luteola expressing blaLUT-2 to blaLUT-6 by Etest method in presence of 4 ug/ml clavulanic acid; format: functional
# [9] = system: Escherichia coli; assay: Antimicrobial activity against Escherichia coli DH10B by Etest method in presence of 2 ug/ml clavulanic acid; format: functional; conditions: K-12 DH10B
# [10] = system: Pseudomonas luteola; assay: Antimicrobial activity against Pseudomonas luteola LAM expressing blaLUT-1 by Etest method in presence of 2 ug/ml clavulanic acid; format: functional
# [11] = system: Pseudomonas luteola; assay: Antimicrobial activity against Pseudomonas luteola expressing blaLUT-2 to blaLUT-6 by Etest method in presence of 2 ug/ml clavulanic acid; format: functional
# [12] = system: Escherichia coli; assay: Antimicrobial activity against Escherichia coli DH10B transfected with pBK-L3 expressing blaLUT-1 by Etest method in presence of 2 ug/ml clavulanic acid; format: functional; conditions: K-12 DH10B
# [13] = system: Escherichia coli; assay: Antimicrobial activity against Escherichia coli DH10B at 2:1 ratio of compound to clavulanic acid by Etest method; format: functional; conditions: K-12 DH10B
# [14] = system: Pseudomonas luteola; assay: Antimicrobial activity against Pseudomonas luteola LAM expressing blaLUT-1 at 2:1 ratio of compound to clavulanic acid by Etest method; format: functional
# [15] = system: Escherichia coli; assay: Antimicrobial activity against Escherichia coli DH10B transfected with pBK-L3 expressing blaLUT-1 at 2:1 ratio of compound to clavulanic acid by Etest method; format: functional; conditions: K-12 DH10B
# [16] = system: Pseudomonas luteola; assay: Antimicrobial activity against Pseudomonas luteola expressing blaLUT-2 to blaLUT-6 at 2:1 ratio of compound to clavulanic acid by Etest method; format: functional
# [17] = substrate: CO/N=C(\C(=O)N[C@@H]1C(=O)N2C(C(=O)O)=C(COC(N)=O)CS[C@H]12)c1ccco1; assay: (§1) Ratio of kcat/Km for Pseudomonas luteola LAM Beta-lactamase LUT-1
# Summary of the method: (§2)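 LUT-1 was purified from E. coli DH5α(pBK-L3) grown for 18 h at 37°C in 2× yeast-tryptone broth with kanamycin 20 μg/ml and amoxicillin 32 μg/ml. Purification used Q Sepharose ion exchange, then Superose 12 gel filtration, with purity checked by SDS-PAGE. Km and kcat were determined by a computerized microacidimetric method, each three times, with coefficients of variation not exceeding 15%.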
# [18] = substrate: C[C@H]1[C@H](NC(=O)/C(=N\OC(C)(C)C(=O)O)c2csc(N)n2)C(=O)N1S(=O)(=O)O; assay: as §1; summary of the method: as §2
# [19] = substrate: CC(=O)OCC1=C(C(=O)O)N2C(=O)[C@@H](NC(=O)Cc3cccs3)[C@H]2SC1; assay: as §1; summary of the method: as §2
# [20] = substrate: CC1(C)S[C@@H]2[C@H](NC(=O)Cc3ccccc3)C(=O)N2[C@H]1C(=O)O; assay: as §1; summary of the method: as §2
# [21] = substrate: CC1(C)S[C@@H]2[C@H](NC(=O)[C@H](C(=O)O)c3ccsc3)C(=O)N2[C@H]1C(=O)O; assay: as §1; summary of the method: as §2
# [22] = substrate: CC1(C)S[C@@H]2[C@H](NC(=O)[C@H](N)c3ccc(O)cc3)C(=O)N2[C@H]1C(=O)O; assay: as §1; summary of the method: as §2
# [23] = substrate: CO/N=C(\C(=O)N[C@@H]1C(=O)N2C(C(=O)O)=C(COC(C)=O)CS[C@H]12)c1csc(N)n1; assay: as §1; summary of the method: as §2
# [24] = substrate: CC(C)(O/N=C(\C(=O)N[C@@H]1C(=O)N2C(C(=O)[O-])=C(C[n+]3ccccc3)CS[C@H]12)c1csc(N)n1)C(=O)O; assay: as §1; summary of the method: as §2
# [25] = substrate: CCN1CCN(C(=O)N[C@@H](C(=O)N[C@@H]2C(=O)N3[C@@H]2SC(C)(C)[C@@H]3C(=O)O)c2ccccc2)C(=O)C1=O; assay: as §1; summary of the method: as §2
# [26] = substrate: CO/N=C(\C(=O)N[C@@H]1C(=O)N2C(C(=O)O)=C(COC(N)=O)CS[C@H]12)c1ccco1; assay: (§3) Activity of Pseudomonas luteola LAM Beta-lactamase LUT-1; summary of the method: as §2
# [27] = substrate: C[C@H]1[C@H](NC(=O)/C(=N\OC(C)(C)C(=O)O)c2csc(N)n2)C(=O)N1S(=O)(=O)O; assay: as §3; summary of the method: as §2
# [28] = substrate: CC(=O)OCC1=C(C(=O)O)N2C(=O)[C@@H](NC(=O)Cc3cccs3)[C@H]2SC1; assay: as §3; summary of the method: as §2
# [29] = substrate: CC1(C)S[C@@H]2[C@H](NC(=O)Cc3ccccc3)C(=O)N2[C@H]1C(=O)O; assay: as §3; summary of the method: as §2
# [30] = substrate: CC1(C)S[C@@H]2[C@H](NC(=O)[C@H](C(=O)O)c3ccsc3)C(=O)N2[C@H]1C(=O)O; assay: as §3; summary of the method: as §2
# [31] = substrate: CC1(C)S[C@@H]2[C@H](NC(=O)[C@H](N)c3ccc(O)cc3)C(=O)N2[C@H]1C(=O)O; assay: as §3; summary of the method: as §2
# [32] = substrate: CO/N=C(\C(=O)N[C@@H]1C(=O)N2C(C(=O)O)=C(COC(C)=O)CS[C@H]12)c1csc(N)n1; assay: as §3; summary of the method: as §2
# [33] = substrate: CC(C)(O/N=C(\C(=O)N[C@@H]1C(=O)N2C(C(=O)[O-])=C(C[n+]3ccccc3)CS[C@H]12)c1csc(N)n1)C(=O)O; assay: as §3; summary of the method: as §2
# [34] = substrate: CCN1CCN(C(=O)N[C@@H](C(=O)N[C@@H]2C(=O)N3[C@@H]2SC(C)(C)[C@@H]3C(=O)O)c2ccccc2)C(=O)C1=O; assay: as §3; summary of the method: as §2
molecule,measurement,setting,value
CO[C@@]1(NC(=O)Cc2cccs2)C(=O)N2C(C(=O)O)=C(COC(N)=O)CS[C@@H]21 [CEFOXITIN],MIC,[1],4 µg/mL
same,MIC,[2],4 µg/mL
same,MIC,[3],32 µg/mL
same,MIC,[4],32 µg/mL
CO/N=C(\C(=O)N[C@@H]1C(=O)N2C(C(=O)[O-])=C(C[N+]3(C)CCCC3)CS[C@H]12)c1csc(N)n1,MIC,[2],0.5 µg/mL
same,MIC,[3],0.5 µg/mL
same,MIC,[4],1 µg/mL
CO/N=C(\C(=O)N[C@@H]1C(=O)N2C(C(=O)O)=C(COC(C)=O)CS[C@H]12)c1csc(N)n1 [CEFOTAXIME],MIC,[5],0.06 µg/mL
same,MIC,[6],< 0.06 µg/mL
same,MIC,[1],< 0.06 µg/mL
same,MIC,[7],1 µg/mL
same,MIC,[2],1 µg/mL
same,MIC,[8],1 µg/mL
same,MIC,[3],1 µg/mL
same,MIC,[4],2 µg/mL
O=C(N[C@H](CO)[C@H](O)c1ccc([N+](=O)[O-])cc1)C(Cl)Cl,Activity,[3],inactive
C[C@@H](O)[C@H]1C(=O)N2C(C(=O)O)=C(SCCNC=N)C[C@H]12 [IMIPENEM ANHYDROUS],MIC,[3],0.25 µg/mL
same,MIC,[4],0.25 µg/mL
CC1(C)S[C@@H]2[C@H](NC(=O)[C@H](C(=O)O)c3ccsc3)C(=O)N2[C@H]1C(=O)O [TICARCILLIN],MIC,[9],2 µg/mL
same,MIC,[10],4 µg/mL
same,MIC,[1],2 µg/mL
same,MIC,[11],2 µg/mL
same,MIC,[12],16 µg/mL
same,MIC,[2],256 µg/mL
same,MIC,[3],8 µg/mL
same,MIC,[4],8 µg/mL
CC1(C)S[C@@H]2[C@H](NC(=O)[C@H](N)c3ccc(O)cc3)C(=O)N2[C@H]1C(=O)O [AMOXICILLIN],MIC,[13],4 µg/mL
same,MIC,[1],4 µg/mL
same,MIC,[14],1 µg/mL
same,MIC,[15],4 µg/mL
same,MIC,[2],128 µg/mL
same,MIC,[3],4 µg/mL
same,MIC,[16],1 µg/mL
same,MIC,[4],4 µg/mL
B1,kcat/Km,[17],1.19e+07 M⁻¹ s⁻¹
same,kcat/Km,[18],40000 M⁻¹ s⁻¹
same,kcat/Km,[19],2.59e+07 M⁻¹ s⁻¹
same,kcat/Km,[20],3.87e+06 M⁻¹ s⁻¹
same,kcat/Km,[21],360000 M⁻¹ s⁻¹
same,kcat/Km,[22],1.05e+06 M⁻¹ s⁻¹
same,kcat/Km,[23],5.25e+06 M⁻¹ s⁻¹
same,kcat/Km,[24],40000 M⁻¹ s⁻¹
same,kcat/Km,[25],1.14e+06 M⁻¹ s⁻¹
same,Km,[26],24 µM
same,kcat,[26],286 s⁻¹
same,Km,[27],40 µM
same,kcat,[27],1.5 s⁻¹
same,Km,[28],21 µM
same,kcat,[28],543 s⁻¹
same,Km,[29],8 µM
same,kcat,[29],31 s⁻¹
same,Km,[30],14 µM
same,kcat,[30],5 s⁻¹
same,Km,[31],20 µM
same,kcat,[31],21 s⁻¹
same,Km,[32],86 µM
same,kcat,[32],452 s⁻¹
same,Km,[33],35 µM
same,kcat,[33],1.3 s⁻¹
same,Km,[34],7 µM
same,kcat,[34],8 s⁻¹
